In ChEMBL document CHEMBL1145129, “Design, synthesis, and anticancer properties of 4,4'-dihydroxybenzophenone-2,4-dinitrophenylhydrazone and analogues” (J Med Chem, 2003):
Values after ≈ are worked out from the molar mass of the structure shown.

Columns and labels:
Homo sapiens [1] = organism: Homo sapiens; test: In vitro cytotoxicity against Human lung tumor cells.; format: functional
Outline: (§1)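 Fresh surgical human tumor specimens minced to ≤0.1 mm fragments in RPMI-1640 with 10% FBS, streptomycin and penicillin (10⁶–10⁸ cells/mL), explanted into slide flasks. Exposed 24 h at 37 °C, 5% CO₂, to test agent 0.1–20 μg/mL (≥5 doses over 3 logs), in duplicate. Washed, recultured 7–14 days, fixed, HPF cell counts vs control; IC50 (SD) from percent growth.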

Colon carcinoma cell = test: In vitro cytotoxicity was tested in human colon tumor cells; format: functional, cell-based; outline: as §1
Melanoma tumor cell line [2] = test: In vitro cytotoxicity against Human melanoma tumor cells; Not available.; format: functional, cell-based; outline: as §1
[3] = In vitro cytotoxicity in Human breast tumor cells; format: functional, cell-based; outline: as §1
Melanoma tumor cell line [4] = test: In vitro cytotoxicity against Human melanoma tumor cells.; format: functional, cell-based; outline: as §1
Homo sapiens [5] = organism: Homo sapiens; test: In vitro cytotoxicity against Human lung tumor cells; Not available.; format: functional; outline: as §1
Homo sapiens [6] = organism: Homo sapiens; test: In vitro cytotoxicity in Human ovary tumor cells; format: functional; conditions: Female gonad; outline: as §1
[7] = system: breast cancer cells (Homo sapiens); test: In vitro cytotoxicity in Human breast tumor cells
MDA-MB-435 = test: In vitro cytotoxicity in MDA-MB-435 cell line; format: functional, cell-based; conditions: Homo sapiens
Outline: (§2)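 Established tumor lines kept in RPMI-1640 with 10% fetal calf serum and penicillin/streptomycin at 36 °C, 10% CO₂. Seeded 2000–3000 cells/well; hydrazone-containing medium added after 18 h, then 36 h further culture. Viable cells read by MTT absorbance at 570 nm; cytostasis (%) = (1 − A_treated/A_control) × 100.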

[8] = In vitro cytotoxicity in KM 12L4 cell line; format: functional, cell-based; conditions: Homo sapiens; outline: as §2
[9] = In vitro cytotoxicity in SN 12 PM6 cell line; format: functional, cell-based; conditions: Homo sapiens; outline: as §2
[10] = In vitro cytotoxicity in K 1735 M2 cell line; format: functional

| Compound | IC50 (Homo sapiens [1]) [µg/mL] | IC50 (Colon carcinoma cell) [µg/mL] | IC50 (Melanoma tumor cell line [2]) | IC50 [3] [µg/mL] | IC50 (Melanoma tumor cell line [4]) [µg/mL] | IC50 (Homo sapiens [5]) | IC50 (Homo sapiens [6]) [µg/mL] | IC50 [7] [µg/mL] | IC50 (MDA-MB-435) [µg/mL] | IC50 [8] [µg/mL] | IC50 [9] [µg/mL] | IC50 [10] [µg/mL] |
| --- | --- | --- | --- | --- | --- | --- | --- | --- | --- | --- | --- | --- |
| C=CCOc1cccc2c(/N=N/c3ccc([N+](=O)[O-])cc3[N+](=O)[O-])c3cccc(OC(C)=O)c3c(O)c12 | 0.07 (≈ 0.139 µM) | 0.08 (≈ 0.159 µM) | Not Active | 0.1 (≈ 0.199 µM) | – | – | – | – | – | – | – | – |
| O=[N+]([O-])c1ccc(/N=N/c2c3ccccc3c(O)c3c(O)c4ccccc4cc23)c([N+](=O)[O-])c1 | 0.1 (≈ 0.22 µM) | – | Not Active | 0.3 (≈ 0.66 µM) | – | – | – | – | – | – | – | – |
| CN(C)c1ccc(C(=NNc2ccc([N+](=O)[O-])cc2[N+](=O)[O-])c2ccc(N(C)C)cc2)cc1 | – | 10 (≈ 22.3 µM) | – | 4.2 (≈ 9.36 µM) | 5 (≈ 11.1 µM) | Not Active | – | – | – | – | – | – |
| O=[N+]([O-])c1ccc(/N=N/c2c3ccccc3c3c4c(cccc24)NN3)c([N+](=O)[O-])c1 | – | > 5 | Not Active | > 5 | – | Not Active | > 5 | – | – | – | – | – |
| CC(=O)Oc1cccc2c1-c1nn(-c3ccccc3)c(=O)c3cccc(c13)C2=O | – | – | Not Active | > 5 | – | Not Active | > 10 | – | – | – | – | – |
| O=[N+]([O-])c1ccccc1NN=C(c1ccc(O)cc1)c1ccc(O)cc1 | – | 4.7 (≈ 13.5 µM) | Not Active | – | – | Not Active | – | 3.9 (≈ 11.2 µM) | – | – | – | – |
| Nc1ccc2c(/N=N/c3ccc([N+](=O)[O-])cc3[N+](=O)[O-])c3ccccc3c(O)c2c1N | – | 5 (≈ 12 µM) | Not Active | 5 (≈ 12 µM) | – | Not Active | 6 (≈ 14.3 µM) | – | – | – | – | – |
| O=[N+]([O-])c1ccc(N/N=C2\c3ccccc3-c3cccc(O)c32)c([N+](=O)[O-])c1 | – | > 5 | Not Active | 7.5 (≈ 19.9 µM) | – | Not Active | – | – | – | – | – | – |
| O=[N+]([O-])c1ccc(N/N=C(\c2ccccc2)c2ccc(O)cc2O)c([N+](=O)[O-])c1 | – | – | Not Active | – | – | Not Active | – | 0.5 (≈ 1.27 µM) | – | – | – | – |
| O=[N+]([O-])c1ccc(/N=N/c2c3ccccc3c(O)c3c(O)c(O)ccc23)c([N+](=O)[O-])c1 | > 10 | 0.25 (≈ 0.595 µM) | – | 0.007 (≈ 0.0167 µM) | > 5 | – | > 10 | – | – | – | – | – |
| O=[N+]([O-])c1ccc(N/N=C(\c2ccc(O)cc2)c2ccc(Cl)cc2)c([N+](=O)[O-])c1 | – | > 10 | Not Active | – | – | Not Active | – | 8.7 (≈ 21.1 µM) | – | – | – | – |
| O=[N+]([O-])c1ccc(NN=c2c3ccccc3oc3ccccc23)c([N+](=O)[O-])c1 | > 10 | 0.05 (≈ 0.133 µM) | – | 0.04 (≈ 0.106 µM) | > 10 | – | 0.05 (≈ 0.133 µM) | – | – | – | – | – |
| Oc1ccc(C(=NNc2ccccc2)c2ccc(O)cc2)cc1 | > 10 | > 5 | – | – | 7 (≈ 23 µM) | – | 6.2 (≈ 20.4 µM) | > 5 | – | – | – | – |
| O=[N+]([O-])c1ccc(N/N=C(\c2ccccc2)c2ccc(O)cc2)c([N+](=O)[O-])c1 | – | 0.5 (≈ 1.32 µM) | – | – | > 10 | Not Active | 0.3 (≈ 0.793 µM) | 5 (≈ 13.2 µM) | – | – | – | – |
| CC(=O)c1ccc2c(c1)/C(=N\Nc1ccc([N+](=O)[O-])cc1[N+](=O)[O-])c1ccc(C(C)=O)cc1-2 | > 5 | 0.7 (≈ 1.58 µM) | – | > 5 | 0.5 (≈ 1.13 µM) | – | 0.9 (≈ 2.03 µM) | – | – | – | – | – |
| Nc1ccc2c(NNc3ccc([N+](=O)[O-])cc3[N+](=O)[O-])c3cc(N)ccc3c(/N=N/c3ccc([N+](=O)[O-])cc3[N+](=O)[O-])c2c1 | – | > 5 | Not Active | > 5 | – | Not Active | > 5 | – | – | – | – | – |
| CCN(CC)c1ccc(C(=NNc2ccc([N+](=O)[O-])cc2[N+](=O)[O-])c2ccc(N(CC)CC)cc2)cc1 | – | > 10 | – | > 7 | 5 (≈ 9.91 µM) | Not Active | – | – | – | – | – | – |

| Compound | IC50 (Homo sapiens [1]) [µg/mL] | IC50 (Colon carcinoma cell) [µg/mL] | IC50 (Melanoma tumor cell line [2]) | IC50 [3] [µg/mL] | IC50 (Melanoma tumor cell line [4]) [µg/mL] | IC50 (Homo sapiens [5]) | IC50 (Homo sapiens [6]) [µg/mL] | IC50 [7] [µg/mL] | IC50 (MDA-MB-435) [µg/mL] | IC50 [8] [µg/mL] | IC50 [9] [µg/mL] | IC50 [10] [µg/mL] |
| --- | --- | --- | --- | --- | --- | --- | --- | --- | --- | --- | --- | --- |
| CC(=O)Oc1cccc2c(/N=N/c3ccc([N+](=O)[O-])cc3[N+](=O)[O-])c3cccc(OC(C)=O)c3c(O)c12 | 0.1 (≈ 0.198 µM) | 0.16 (≈ 0.317 µM) | – | 0.04 (≈ 0.0793 µM) | 0.07 (≈ 0.139 µM) | – | 0.3 (≈ 0.595 µM) | – | 0.041 (≈ 0.0813 µM) | 0.07 (≈ 0.139 µM) | 0.021 (≈ 0.0416 µM) | 0.042 (≈ 0.0833 µM) |
| Cc1ccc(NN=C(c2ccc(O)cc2)c2ccc(O)cc2)c(C)c1 | – | – | Not Active | – | – | Not Active | – | 10 (≈ 30.1 µM) | – | – | – | – |
| CC(=O)Oc1cccc2c(/N=N/c3ccc([N+](=O)[O-])cc3[N+](=O)[O-])c3cccc(O)c3c(O)c12 | – | 0.03 (≈ 0.0649 µM) | – | 0.05 (≈ 0.108 µM) | 0.097 (≈ 0.21 µM) | Not Active | 0.4 (≈ 0.865 µM) | – | – | – | – | – |
| O=[N+]([O-])c1ccc(NN=C(c2ccccc2O)c2ccccc2O)c([N+](=O)[O-])c1 | 6 (≈ 15.2 µM) | 8 (≈ 20.3 µM) | – | – | > 5 | – | 5 (≈ 12.7 µM) | 4.7 (≈ 11.9 µM) | – | – | – | – |
| O=[N+]([O-])c1ccc(N(Cc2ccccc2)N=c2c3ccccc3oc3ccccc23)c([N+](=O)[O-])c1 | – | – | – | > 10 | > 10 | Not Active | > 10 | – | – | – | – | – |
| O=[N+]([O-])c1ccc(NN=C2c3cc(O)ccc3-c3ccc(O)cc32)c([N+](=O)[O-])c1 | > 10 | 0.06 (≈ 0.153 µM) | – | 0.05 (≈ 0.127 µM) | 4.1 (≈ 10.5 µM) | – | 0.08 (≈ 0.204 µM) | – | – | – | – | – |
| COc1ccc(C(=NNc2ccc([N+](=O)[O-])cc2[N+](=O)[O-])c2ccc(OC)cc2O)c(O)c1 | – | 4.5 (≈ 9.9 µM) | Not Active | – | – | Not Active | > 5 | 1.5 (≈ 3.3 µM) | – | – | – | – |
| O=[N+]([O-])c1ccc(NN=C(c2ccc(O)cc2O)c2ccc(O)cc2O)c([N+](=O)[O-])c1 | > 5 | > 5 | Not Active | – | – | – | 0.03 (≈ 0.0704 µM) | > 10 | – | – | – | – |
| CC(=O)Oc1ccc(C(=NNc2ccc([N+](=O)[O-])cc2[N+](=O)[O-])c2ccc(OC(C)=O)cc2)cc1 | > 10 | > 10 | – | – | > 10 | – | > 10 | – | – | – | – | – |
| Nc1ccc(/C(=N/Nc2ccc([N+](=O)[O-])cc2[N+](=O)[O-])c2ccccc2N)cc1 | – | 8 (≈ 20.4 µM) | – | 0.7 (≈ 1.78 µM) | 6 (≈ 15.3 µM) | Not Active | 2 (≈ 5.1 µM) | – | – | – | – | – |
| O=[N+]([O-])c1ccc(/N=N/c2c3cc(O)ccc3c(NNc3ccc([N+](=O)[O-])cc3[N+](=O)[O-])c3cc(O)ccc23)c([N+](=O)[O-])c1 | 1 (≈ 1.67 µM) | 3.9 (≈ 6.5 µM) | Not Active | 2.5 (≈ 4.16 µM) | – | – | – | – | – | – | – | – |
| CC(=O)Nc1ccc(C(=NNc2ccc([N+](=O)[O-])cc2[N+](=O)[O-])c2ccc(NC(C)=O)cc2)cc1 | – | > 10 | – | > 10 | > 10 | Not Active | > 10 | – | – | – | – | – |
| C/C(=N\Nc1ccc([N+](=O)[O-])cc1)c1ccc(O)cc1 | – | – | Not Active | 5 (≈ 18.4 µM) | – | Not Active | 6 (≈ 22.1 µM) | – | – | – | – | – |
| O=[N+]([O-])c1ccc(NN=C(c2ccccc2)c2ccccc2)c([N+](=O)[O-])c1 | > 5 | – | – | – | > 10 | – | > 10 | > 5 | – | – | – | – |
| O=c1c2cccc3c2c(nn1-c1ccccc1[N+](=O)[O-])-c1ccccc1-3 | > 5 | > 5 | – | > 5 | 0.4 (≈ 1.17 µM) | – | > 5 | – | – | – | – | – |
| O=[N+]([O-])c1ccc(NN=c2c3ccccc3[s+]([O-])c3ccccc23)c([N+](=O)[O-])c1 (stereo unspecified) | > 10 | > 10 | – | > 10 | > 10 | – | > 10 | – | – | – | – | – |
